Drawing on ChEMBL document CHEMBL1145751, “Discovery of (aryloxopropenyl)pyrrolyl hydroxyamides as selective inhibitors of class IIa histone deacetylase homologue HD1-A” (J Med Chem, 2003), this text covers IC50, EC50 and Fold selectivity for twelve molecules.

Non-standard residues stand in square brackets, D forms with d. Residues, ends and D or L forms follow the SMILES beside them. ξ: configuration not given here. Aoe(9ξ) = N[C@@H](CCCCCC(=O)C1CO1)C(=O)O; dPip = O=C(O)[C@H]1CCCCN1

Assay [1] is described as follows: Inhibitory activity afgainst maize Histone deacetylase 1-A. Also on record: species or system Zea mays.
In assay [2] the target is T1, Histone deacetylase HD2 (Zea mays, UniProt Q94F81).
T1 sequence (Q94F81 whole entry): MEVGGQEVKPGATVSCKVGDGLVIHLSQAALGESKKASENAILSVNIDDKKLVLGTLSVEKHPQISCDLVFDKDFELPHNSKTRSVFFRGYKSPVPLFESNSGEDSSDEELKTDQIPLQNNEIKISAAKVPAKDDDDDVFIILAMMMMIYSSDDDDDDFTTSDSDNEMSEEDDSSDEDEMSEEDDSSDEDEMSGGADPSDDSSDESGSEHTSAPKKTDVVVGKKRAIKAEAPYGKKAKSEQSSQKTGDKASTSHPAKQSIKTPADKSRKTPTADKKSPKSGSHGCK
In words: Tested for maize Histone deacetylase 2 inhibitory activity. The gist of the method: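 Purified maize HD2 enzyme was incubated with compounds and [³H]-acetate pre-labeled chicken reticulocyte histones (added from a 4 mg/mL stock) for 30 min at 30 °C. The reaction was stopped with HCl/acetate, and released [³H]-acetate was extracted into ethyl acetate. The upper phase was counted by liquid scintillation. IC50 is the mean of at least three separate experiments.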

Assay [3] can be described thus: Inhibitory activity against maize Histone deacetylase 1-B. Also on record: species or system Zea mays.
Assay [4] addresses T2, Histone deacetylase 1 (Homo sapiens, UniProt Q13547). Briefly: Inhibition of Histone deacetylase 1 induced acetylated histone in mammalian cells. In kind it is cell-based.
A short description of assay [5]: Fold selectivity for classIIa HDAC.
Assay [6] has as its target T2, Histone deacetylase 1. In words: Inhibition of Histone deacetylase 1 induced acetylated histone in mammalian cells. It is filed as cell-based.
The target in assay [7] is T3, Protein deacetylase HDAC6 (Homo sapiens, UniProt Q9UBN7).
T3 sequence (Q9UBN7 whole entry): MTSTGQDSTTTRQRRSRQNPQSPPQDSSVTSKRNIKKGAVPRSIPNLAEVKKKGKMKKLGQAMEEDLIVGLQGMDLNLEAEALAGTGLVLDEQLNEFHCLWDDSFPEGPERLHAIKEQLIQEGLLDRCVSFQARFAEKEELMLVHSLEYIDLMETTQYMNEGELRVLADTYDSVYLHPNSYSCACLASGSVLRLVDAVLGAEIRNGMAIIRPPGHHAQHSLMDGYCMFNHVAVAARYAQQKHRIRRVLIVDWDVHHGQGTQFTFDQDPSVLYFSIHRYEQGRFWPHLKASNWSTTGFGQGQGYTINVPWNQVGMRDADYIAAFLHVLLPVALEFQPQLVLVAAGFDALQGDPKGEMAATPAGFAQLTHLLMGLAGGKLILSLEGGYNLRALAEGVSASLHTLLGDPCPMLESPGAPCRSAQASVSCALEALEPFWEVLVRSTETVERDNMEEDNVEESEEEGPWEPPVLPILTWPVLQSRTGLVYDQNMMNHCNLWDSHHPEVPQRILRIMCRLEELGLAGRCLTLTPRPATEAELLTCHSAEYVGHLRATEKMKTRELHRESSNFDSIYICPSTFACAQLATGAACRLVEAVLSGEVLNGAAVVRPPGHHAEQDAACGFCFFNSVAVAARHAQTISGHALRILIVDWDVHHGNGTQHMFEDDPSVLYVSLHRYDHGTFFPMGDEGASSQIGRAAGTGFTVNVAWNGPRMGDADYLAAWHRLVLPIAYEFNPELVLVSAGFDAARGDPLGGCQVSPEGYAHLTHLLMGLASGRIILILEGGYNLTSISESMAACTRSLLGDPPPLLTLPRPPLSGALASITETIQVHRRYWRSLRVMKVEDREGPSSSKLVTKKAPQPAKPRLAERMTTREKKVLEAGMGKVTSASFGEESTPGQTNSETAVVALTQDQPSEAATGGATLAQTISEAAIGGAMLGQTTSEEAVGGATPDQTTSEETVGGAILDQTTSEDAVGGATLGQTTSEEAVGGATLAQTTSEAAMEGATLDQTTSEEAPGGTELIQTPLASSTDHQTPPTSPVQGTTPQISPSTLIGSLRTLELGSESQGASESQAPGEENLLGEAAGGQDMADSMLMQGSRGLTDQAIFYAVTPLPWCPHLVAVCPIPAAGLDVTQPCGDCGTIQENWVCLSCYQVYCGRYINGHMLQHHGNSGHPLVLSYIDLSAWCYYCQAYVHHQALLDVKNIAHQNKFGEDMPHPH
Briefly: (§1) Tested for inhibition of Histone deacetylase 6 induced acetylated tubulin in mammalian cells. It is filed as cell-based.

For assay [8], the target named is Histone deacetylase 4 (Homo sapiens, UniProt P56524). Briefly: Inhibition of Histone deacetylase 4 in mammalian cells. It is filed as cell-based.
Histone deacetylase 4, sequence (P56524 whole entry): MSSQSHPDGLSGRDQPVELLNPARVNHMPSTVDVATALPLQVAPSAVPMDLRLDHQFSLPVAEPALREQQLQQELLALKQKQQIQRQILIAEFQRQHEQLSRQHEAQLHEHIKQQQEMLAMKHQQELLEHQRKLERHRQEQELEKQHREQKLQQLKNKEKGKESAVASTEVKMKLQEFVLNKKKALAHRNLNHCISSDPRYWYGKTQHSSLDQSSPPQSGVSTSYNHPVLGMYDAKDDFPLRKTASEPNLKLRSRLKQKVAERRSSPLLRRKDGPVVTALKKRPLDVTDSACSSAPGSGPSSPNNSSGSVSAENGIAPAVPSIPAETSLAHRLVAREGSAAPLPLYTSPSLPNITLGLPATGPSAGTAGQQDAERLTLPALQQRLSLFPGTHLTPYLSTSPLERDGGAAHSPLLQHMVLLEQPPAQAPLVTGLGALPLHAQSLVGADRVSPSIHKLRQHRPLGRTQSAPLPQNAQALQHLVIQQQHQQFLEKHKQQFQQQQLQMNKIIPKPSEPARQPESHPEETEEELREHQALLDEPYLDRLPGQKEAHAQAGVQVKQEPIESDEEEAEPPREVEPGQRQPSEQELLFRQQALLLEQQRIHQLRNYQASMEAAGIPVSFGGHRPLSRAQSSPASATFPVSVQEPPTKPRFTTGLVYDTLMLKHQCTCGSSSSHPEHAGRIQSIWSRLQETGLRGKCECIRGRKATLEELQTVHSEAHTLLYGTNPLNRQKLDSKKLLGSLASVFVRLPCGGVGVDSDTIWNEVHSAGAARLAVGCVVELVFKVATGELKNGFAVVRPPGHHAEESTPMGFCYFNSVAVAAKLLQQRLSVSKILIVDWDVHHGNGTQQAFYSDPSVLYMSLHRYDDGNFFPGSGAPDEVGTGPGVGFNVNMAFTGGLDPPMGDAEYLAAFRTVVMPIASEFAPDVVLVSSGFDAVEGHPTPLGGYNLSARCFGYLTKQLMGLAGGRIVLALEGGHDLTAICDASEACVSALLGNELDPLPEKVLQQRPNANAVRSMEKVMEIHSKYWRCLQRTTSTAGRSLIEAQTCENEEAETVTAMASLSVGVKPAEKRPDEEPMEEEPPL
The nature of assay [9]: as §1. It is filed as cell-based.
Assay [10] can be described thus: Inhibition of Histone deacetylase 4 in mammalian cells. It is filed as cell-based.

T2 sequence (Q13547 whole entry): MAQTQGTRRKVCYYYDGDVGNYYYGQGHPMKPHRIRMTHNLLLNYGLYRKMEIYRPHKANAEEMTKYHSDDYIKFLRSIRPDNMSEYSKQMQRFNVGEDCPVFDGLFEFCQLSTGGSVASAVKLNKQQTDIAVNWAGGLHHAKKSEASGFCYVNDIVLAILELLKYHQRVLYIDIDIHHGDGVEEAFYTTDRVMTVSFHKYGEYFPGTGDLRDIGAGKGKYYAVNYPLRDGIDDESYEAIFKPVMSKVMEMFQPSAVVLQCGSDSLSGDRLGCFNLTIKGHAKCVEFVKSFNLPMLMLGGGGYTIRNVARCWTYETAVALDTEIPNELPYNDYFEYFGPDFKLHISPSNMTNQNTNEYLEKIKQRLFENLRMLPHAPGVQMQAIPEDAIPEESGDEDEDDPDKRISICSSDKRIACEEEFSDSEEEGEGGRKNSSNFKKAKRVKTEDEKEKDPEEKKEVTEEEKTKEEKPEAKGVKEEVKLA

As usually defined, the IC50 is the point on the concentration scale where inhibition reaches its midpoint. High values mean a need for much substance, low ones inhibition by little substance. `Cn1cc(/C=C/C(=O)c2ccccc2)cc1/C=C/C(=O)NO`: the IC50 worked out at 200 nM in [1], 280 nM in assay [2] and 300 nM in [3].

A word on the EC50: it is the concentration giving half of the maximal effect. In assay [4], `C/C=C1\NC(=O)[C@H]2CSSCC/C=C/[C@H](CC(=O)N[C@H](C(C)C)C(=O)N2)OC(=O)[C@H](C(C)C)NC1=O` [ROMIDEPSIN] had an EC50 of 36000 nM.

Regarding `Cc1ccccc1C(=O)/C=C/c1cc(/C=C/C(=O)NO)n(C)c1`, the IC50 in assay [1] came out at 60 nM; in assay [2], 270 nM; in [3] it was 400 nM. In [5], this molecule displayed a Fold selectivity of 7.

Take `Cn1cc(/C=C/C(=O)c2ccccc2Cl)cc1/C=C/C(=O)NO`: the IC50 amounted to 50 nM in assay [1], 5200 nM in assay [2] and 1600 nM in assay [3]. The molecule also showed a Fold selectivity in assay [5] of 32.

`Cc1cccc(C(=O)/C=C/c2cc(/C=C/C(=O)NO)n(C)c2)c1`: the IC50 came to 200 nM in [1], 7900 nM in assay [2] and 2500 nM in assay [3]. Also, the Fold selectivity in [5] stood at 12.

For `Cn1cc(/C=C/C(=O)c2ccc(Cl)cc2)cc1/C=C/C(=O)NO`, the IC50 worked out at 18600 nM in assay [1], 25200 nM in [2] and 29400 nM in assay [3].

As to `O=C(CCCCC[C@@H]1NC(=O)[C@H]2CCCCN2C(=O)[C@H](Cc2ccccc2)NC(=O)[C@H](Cc2ccccc2)NC1=O)C1CO1` (some centres undefined) [TRAPOXIN A] (cyclo(FF[dPip][Aoe(9ξ)])), the EC50 is 820 nM in assay [6] and 524000 nM in assay [7].

With `C[C@@H]1NC(=O)[C@H](CCCCCC(=O)NO)NC(=O)[C@H]2CCCN2C(=O)[C@H](C)NC1=O`, the EC50 in [4] stood at 1900 nM; in assay [7] it was 19000 nM. For the same molecule, in assay [8], the IC50 was determined as 2.7 nM.

For the molecule `Cc1ccc(C(=O)/C=C/c2cc(/C=C/C(=O)NO)n(C)c2)cc1`, the IC50 in [1] amounted to 500 nM; in [2], 10200 nM; in assay [3] it was 4800 nM. Further, in assay [5], the Fold selectivity is 10.

`CC(/C=C/C(=O)NO)=C\[C@@H](C)C(=O)c1ccc(N(C)C)cc1` [TRICHOSTATIN]: the IC50 in [1] was found to be 0.8 nM; in [3], 0.4 nM; in assay [10] it was 38 nM. Further, in assay [9], the EC50 worked out at 8600 nM.

For `C[C@@H]1NC(=O)[C@H](CCCCCC(=O)C2CO2)NC(=O)[C@H]2CCCN2C(=O)[C@H](C)NC1=O` (some centres undefined), the EC50 in assay [4] was 110 nM; in assay [7] it was 360000 nM. Also, the 50% inhibitory concentration (IC50) in assay [8] was 0.3 nM.

In the case of `Cn1cc(/C=C/C(=O)c2cccc(Cl)c2)cc1/C=C/C(=O)NO`, the IC50 in assay [1] amounted to 400 nM; in assay [2], 24200 nM; in [3], 31400 nM. The molecule further showed a Fold selectivity in assay [5] of 78.
